# Data from ChEMBL document CHEMBL2169868, “Flavone-based novel antidiabetic and antidyslipidemic agents” (J Med Chem, 2012).
# Experiments:
# [1] = Elimination half life in Sprague-Dawley rat at 25 mg/kg, po by LC-MS/MS method; format: ADME, organism-based; design: dose 25 mg/kg, route oral; conditions: in vivo, read-out: beta t1/2 (converted)
# How it was run: (§1)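 Male Sprague−Dawley rats given a single 25 mg/kg oral dose (aqueous 0.5% methyl cellulose suspension for one compound). Blood drawn from 0.08 to 48 h. LC-MS/MS, linear range 0.78−400 ng/mL.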
# Syrian golden hamster [2] = test: Antidyslipidemic activity in high fructose and high-fat diet fed dyslipidemic Syrian golden hamster model assessed as reduction in cholesterol level at 10 mg/kg/day, po for 7 day, po; format: functional, Mesocricetus auratus; design: scale not given: the % may be the effect or the level left
# How it was run: (§2)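 Syrian golden hamsters fed high-fructose high-fat diet; oral dosing in 1% gum acacia at 10, 30, 100 mg/kg (or 25 mg/kg) for 7 days, sham control given vehicle; plasma TG, cholesterol, LDL-C, HDL-C, glycerol and NEFA (kits), lipoprotein lipase activity and body weight; % change versus HFD control, six hamsters per group.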
# Mus musculus [3] = test: Reduction in body weight in diabetic C57BL/KsJ db/db mouse model in hyperglycemia at 25 mg/kg, po qd for 10 days relative to untreated control; format: functional; design: scale not given: the % may be the effect or the level left
# How it was run: (§3)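 db/db mice (C57BL/KsJ, 12−18 weeks, 40−50 g, glucose 200−350 mg/dL), housed at 23 ± 2.0 °C on a 12 h light cycle. Oral dosing daily for 10 days. Blood glucose checked each morning through day 9. Body weight recorded daily from day 1 to day 10. Mean % change versus vehicle, 5 mice per group; Student t test.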
# Syrian golden hamster [4] = test: Antidyslipidemic activity in high fructose and high-fat diet fed dyslipidemic Syrian golden hamster model assessed as reduction in LDL-cholesterol level at 100 mg/kg/day, po for 7 days; format: functional, Mesocricetus auratus; design: scale not given: the % may be the effect or the level left; how it was run: as §2
# Mus musculus [5] = test: Antidiabetic activity in diabetic C57BL/KsJ db/db mouse model assessed as reduction in postprandial glucose level in hyperglycemia at 25 mg/kg, po measured 2 hrs post dose; format: functional; design: scale not given: the % may be the effect or the level left
# How it was run: (§4)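 db/db mice (C57BL/KsJ, 12−18 weeks, 40−50 g; selected by glucose 200−350 mg/dL) dosed orally daily for 10 consecutive days at 1, 3, 10, 25 or 50 mg/kg; postprandial blood glucose profile recorded on day 6 with food access interrupted; mean % change versus vehicle in 5 animals per group; Student t test.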
# Syrian golden hamster [6] = test: Antidyslipidemic activity in high fructose and high-fat diet fed dyslipidemic Syrian golden hamster model assessed as increase in HDL-cholesterol level at 10 to 100 mg/kg/day for 7 days; format: functional, organism-based; conditions: Mesocricetus auratus; how it was run: as §2
# Mus musculus [7] = test: Antidiabetic activity in diabetic C57BL/KsJ db/db mouse model assessed as improvement in glucose tolerance in hyperglycemia at 1 mg/kg, po measured 2 hrs post dose; format: functional
# Mus musculus [8] = test: Antidiabetic activity in diabetic C57BL/KsJ db/db mouse model assessed as improvement in glucose tolerance in hyperglycemia at 10 mg/kg, po measured 2 hrs post dose; format: functional
# Syrian golden hamster [9] = test: Antidyslipidemic activity in high fructose and high-fat diet fed dyslipidemic Syrian golden hamster model assessed as reduction in NEFA level at 30 mg/kg/day, po for 7 day, po; format: functional, Mesocricetus auratus; design: scale not given: the % may be the effect or the level left; how it was run: as §2
# Rattus norvegicus = test: Volume of distribution in Sprague-Dawley rat at 25 mg/kg, po by LC-MS/MS method; format: ADME, organism-based; design: dose 25 mg/kg, route oral; conditions: in vivo; how it was run: as §1
# Syrian golden hamster [10] = test: Antidyslipidemic activity in high fructose and high-fat diet fed dyslipidemic Syrian golden hamster model assessed as increase in HDL-cholesterol level at 10 mg/kg/day, po for 7 day, po; format: functional, Mesocricetus auratus; how it was run: as §2
# Syrian golden hamster [11] = test: Reduction in body weight in high fructose and high-fat diet fed dyslipidemic Syrian golden hamster model at 30 mg/kg/day, po for 7 days; format: functional, Mesocricetus auratus; design: scale not given: the % may be the effect or the level left
# How it was run: (§5)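 HFD-fed Syrian golden hamsters, six per group, fed a high-fructose diet. Oral dosing in 1% gum acacia for 7 days. Sham group received vehicle. Plasma TG was measured and body weight tracked. Results given as % change versus HFD control.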
# Mus musculus [12] = test: Antidiabetic activity in po dosed diabetic C57BL/KsJ db/db mouse model assessed as reduction in postprandial glucose level in hyperglycemia measured 2 hrs post dose; format: functional; how it was run: as §4
# Mus musculus [13] = test: Antidiabetic activity in diabetic C57BL/KsJ db/db mouse model assessed as improvement in glucose tolerance in hyperglycemia at 100 mg/kg, po measured 2 hrs post dose; format: functional
# Mus musculus [14] = test: Antidiabetic activity in diabetic C57BL/KsJ db/db mouse model assessed as improvement in glucose tolerance in hyperglycemia at 25 mg/kg, po measured 2 hrs post dose; format: functional
# Syrian golden hamster [15] = test: Antidyslipidemic activity in high fructose and high-fat diet fed dyslipidemic Syrian golden hamster model assessed as reduction in glycerol level at 100 mg/kg/day, po for 7 days; format: functional, Mesocricetus auratus; design: scale not given: the % may be the effect or the level left; how it was run: as §2
# Mus musculus [16] = test: Antihyperglycemic activity in diabetic C57BL/KsJ db/db mouse model assessed as reduction in hyperglycemia at 25 mg/kg, po qd for 10 days; format: functional; design: scale not given: the % may be the effect or the level left; how it was run: as §3
# Syrian golden hamster [17] = test: Antidyslipidemic activity in high fructose and high-fat diet fed dyslipidemic Syrian golden hamster model assessed as reduction in cholesterol level at 30 mg/kg/day, po for 7 day, po; format: functional, Mesocricetus auratus; design: scale not given: the % may be the effect or the level left
# Syrian golden hamster [18] = test: Antidyslipidemic activity in high fructose and high-fat diet fed dyslipidemic Syrian golden hamster model assessed as increase in lipoprotein lipase level at 10 mg/kg/day, po for 7 day, po; format: functional, Mesocricetus auratus; how it was run: as §2
# [19] = Elimination half life in Sprague-Dawley rat at 2.5 mg/kg, iv by LC-MS/MS method; format: ADME, organism-based; design: dose 2.5 mg/kg, route intravenous; conditions: in vivo, read-out: beta t1/2 (converted)
# How it was run: (§6)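 Male Sprague−Dawley rats given a single 2.5 mg/kg iv dose; one formulation was DMF/PG/water (2:4:4), 0.2 μ filtered. Blood drawn from 0.08 to 48 h. Plasma assayed by LC-MS/MS with linear range 0.78−400 ng/mL.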
# [20] = Tmax in Sprague-Dawley rat at 25 mg/kg, po by LC-MS/MS method; format: ADME, organism-based; design: dose 25 mg/kg, route oral; conditions: in vivo; how it was run: as §1
# [21] = Volume of distribution in Sprague-Dawley rat at 2.5 mg/kg, iv by LC-MS/MS method; format: ADME, organism-based; design: dose 2.5 mg/kg, route intravenous; conditions: in vivo; how it was run: as §6
# Syrian golden hamster [22] = test: Antidyslipidemic activity in high fructose and high-fat diet fed dyslipidemic Syrian golden hamster model assessed as reduction in LDL-cholesterol level at 10 to 100 mg/kg/day for 7 days; format: functional, organism-based; conditions: Mesocricetus auratus; how it was run: as §2
# Syrian golden hamster [23] = test: Antidyslipidemic activity in high fructose and high-fat diet fed dyslipidemic Syrian golden hamster model assessed as reduction in LDL-cholesterol level at 30 mg/kg/day, po for 7 day, po; format: functional, Mesocricetus auratus; design: scale not given: the % may be the effect or the level left; how it was run: as §2
# [24] = Cmax in Sprague-Dawley rat at 2.5 mg/kg, iv by LC-MS/MS method; format: ADME, organism-based; design: dose 2.5 mg/kg, route intravenous; conditions: in vivo; how it was run: as §6
# Syrian golden hamster [25] = test: Antidyslipidemic activity in high fructose and high-fat diet fed dyslipidemic Syrian golden hamster model assessed as reduction in cholesterol level at 100 mg/kg/day, po for 7 days; format: functional, Mesocricetus auratus; design: scale not given: the % may be the effect or the level left; how it was run: as §2
# Mus musculus [26] = test: Antidyslipidemic activity in diabetic C57BL/KsJ db/db mouse model assessed as increase in plasma HDL-C/cholesterol ratio at 25 mg/kg, po qd for 10 days; format: functional
# How it was run: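 db/db mice (blood glucose 200−350, TG 170−250, cholesterol 170−250, HDL-C 32−40 mg/dL) dosed orally at 25 mg/kg daily for 10 days; retro-orbital blood taken on day 11 for plasma TG, cholesterol and HDL-C (and HDL-C/CHOL ratio); mean % change versus vehicle control, 5 mice per group; Student t test.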
# Syrian golden hamster [27] = test: Antidyslipidemic activity in high fructose and high-fat diet fed dyslipidemic Syrian golden hamster model assessed as reduction in triglyceride level at 100 mg/kg/day, po for 7 days; format: functional, Mesocricetus auratus; design: scale not given: the % may be the effect or the level left; how it was run: as §5
smiles,measurement,setting,value
CC(C)(C)NC[C@H](O)COc1ccc2c(=O)cc(-c3cc(OCc4ccccc4)cc(OCc4ccccc4)c3)oc2c1,half-life,[1],19.8 h
same,Activity,Syrian golden hamster [2],13.8%
same,Activity,Mus musculus [3],28.2%
same,Activity,Syrian golden hamster [4],68.4%
same,Activity,Mus musculus [5],38.3%
same,Activity,Syrian golden hamster [6],Dose-dependent effect
same,Activity,Mus musculus [7],21.46%
same,Activity,Mus musculus [8],39.9%
same,Activity,Syrian golden hamster [9],26.3%
same,Vd,Rattus norvegicus,107.41 L/kg
same,Activity,Syrian golden hamster [10],9.37%
same,Activity,Syrian golden hamster [11],10.2%
same,ED50,Mus musculus [12],1.72 mg/kg
same,Activity,Mus musculus [13],59.4%
same,Activity,Mus musculus [14],44.6%
same,Activity,Syrian golden hamster [15],50.5%
same,Activity,Mus musculus [16],55.4%
same,Activity,Syrian golden hamster [17],27.2%
same,Activity,Syrian golden hamster [18],13.2%
same,half-life,[19],10.1 h
same,Tmax,[20],8 h
same,Vd,[21],50.3 L/kg
same,Activity,Syrian golden hamster [22],Dose-dependent effect
same,Activity,Syrian golden hamster [23],34.6%
same,Cmax,[24],523 ng/mL
same,Activity,Syrian golden hamster [25],50.7%
same,Percent increase in HDL-C/cholesterol ratio vs vehicle,Mus musculus [26],92.5
same,Activity,Syrian golden hamster [27],76.3%
